Each structure is given as a SMILES string. Active and inactive are the calls of the source. No cut-off for these calls is given here.

For orientation: IC50 means the concentration needed to halve the response being measured.

Assay [1] has as its target T1, Receptor-type tyrosine-protein kinase FLT3 (Homo sapiens, UniProt P36888).
T1 sequence (P36888 whole entry): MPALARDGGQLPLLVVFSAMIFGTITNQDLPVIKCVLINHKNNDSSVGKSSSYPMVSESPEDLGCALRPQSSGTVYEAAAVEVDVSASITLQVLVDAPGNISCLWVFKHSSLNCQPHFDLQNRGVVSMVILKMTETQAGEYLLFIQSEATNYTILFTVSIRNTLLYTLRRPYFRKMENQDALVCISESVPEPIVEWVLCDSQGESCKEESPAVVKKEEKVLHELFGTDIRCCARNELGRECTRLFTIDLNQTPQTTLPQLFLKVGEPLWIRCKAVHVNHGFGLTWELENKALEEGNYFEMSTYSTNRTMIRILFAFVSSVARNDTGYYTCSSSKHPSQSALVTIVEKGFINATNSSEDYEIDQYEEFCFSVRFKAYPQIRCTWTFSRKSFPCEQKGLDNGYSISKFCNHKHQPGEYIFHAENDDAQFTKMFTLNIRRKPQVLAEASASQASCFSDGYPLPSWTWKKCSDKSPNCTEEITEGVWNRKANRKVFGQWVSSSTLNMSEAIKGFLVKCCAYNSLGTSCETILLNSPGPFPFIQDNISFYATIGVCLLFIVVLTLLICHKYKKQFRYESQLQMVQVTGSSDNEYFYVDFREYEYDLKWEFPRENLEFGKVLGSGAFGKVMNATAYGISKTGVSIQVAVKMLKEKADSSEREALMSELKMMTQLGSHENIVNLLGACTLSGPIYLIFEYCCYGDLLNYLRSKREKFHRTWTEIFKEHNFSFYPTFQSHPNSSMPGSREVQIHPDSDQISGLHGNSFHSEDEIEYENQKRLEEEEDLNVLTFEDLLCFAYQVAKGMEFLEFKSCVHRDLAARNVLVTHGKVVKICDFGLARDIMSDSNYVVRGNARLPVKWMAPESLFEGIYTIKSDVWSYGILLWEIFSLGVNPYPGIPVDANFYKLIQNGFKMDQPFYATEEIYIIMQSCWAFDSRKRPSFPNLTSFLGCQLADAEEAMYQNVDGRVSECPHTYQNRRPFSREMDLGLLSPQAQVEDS
Kind of assay: Inhibition of recombinant human N-terminal GST-tagged FLT3 (564 to end residues) expressed by baculovirus in Sf21 insect cells measured after 10 mins in presence of [gamma-33P]ATP by scintillation counter method.

For assay [2], the species on record is Mus musculus. Nature of the assay: Antipsoriatic activity in K14-VEGF transgenic mouse model of psoriasis assessed as recurrence of psoriatic symptoms at 0.05% applied tropically over lesion for continuous 21 days measured after 15 days of last dosage by macroscopic analysis relative to vehicle control. In kind it is functional, organism-based. In a few lines: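 Homozygous K14-VEGF mice, 3–4 months old, with moderate to serious psoriasis. Lesions smeared with cream with or without 0.05% compound for 3 weeks, then observed untreated for another 15 days. Head and neck photographed on days 0, 21 and 36 for macroscopic assessment.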

The subject of assay [3] is BMDC. Kind of assay: Decrease in IL23 level in Balb/c mouse BMDCs at 10 nM treated on day 9 post 9 days of FLT3L-stimulation measured after 12 hrs by ELISA. In kind it is functional, cell-based. In a few lines:
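BALB/c bone marrow cells were plated at 1×10^6/ml in RPMI-1640 with 10% FCS, 10^-4 M 2-ME, pyruvate, antibiotics and FLT3L for 9 days. On day 9, compound in DMSO or 0.1% DMSO was added. After 12 h, supernatant IFN-γ and IL-23 were measured by ELISA. Three independent experiments.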

Assay [4] has as its target T2, Receptor-type tyrosine-protein kinase FLT3 (Mus musculus) (UniProt Q00342).
T2 sequence (whole entry): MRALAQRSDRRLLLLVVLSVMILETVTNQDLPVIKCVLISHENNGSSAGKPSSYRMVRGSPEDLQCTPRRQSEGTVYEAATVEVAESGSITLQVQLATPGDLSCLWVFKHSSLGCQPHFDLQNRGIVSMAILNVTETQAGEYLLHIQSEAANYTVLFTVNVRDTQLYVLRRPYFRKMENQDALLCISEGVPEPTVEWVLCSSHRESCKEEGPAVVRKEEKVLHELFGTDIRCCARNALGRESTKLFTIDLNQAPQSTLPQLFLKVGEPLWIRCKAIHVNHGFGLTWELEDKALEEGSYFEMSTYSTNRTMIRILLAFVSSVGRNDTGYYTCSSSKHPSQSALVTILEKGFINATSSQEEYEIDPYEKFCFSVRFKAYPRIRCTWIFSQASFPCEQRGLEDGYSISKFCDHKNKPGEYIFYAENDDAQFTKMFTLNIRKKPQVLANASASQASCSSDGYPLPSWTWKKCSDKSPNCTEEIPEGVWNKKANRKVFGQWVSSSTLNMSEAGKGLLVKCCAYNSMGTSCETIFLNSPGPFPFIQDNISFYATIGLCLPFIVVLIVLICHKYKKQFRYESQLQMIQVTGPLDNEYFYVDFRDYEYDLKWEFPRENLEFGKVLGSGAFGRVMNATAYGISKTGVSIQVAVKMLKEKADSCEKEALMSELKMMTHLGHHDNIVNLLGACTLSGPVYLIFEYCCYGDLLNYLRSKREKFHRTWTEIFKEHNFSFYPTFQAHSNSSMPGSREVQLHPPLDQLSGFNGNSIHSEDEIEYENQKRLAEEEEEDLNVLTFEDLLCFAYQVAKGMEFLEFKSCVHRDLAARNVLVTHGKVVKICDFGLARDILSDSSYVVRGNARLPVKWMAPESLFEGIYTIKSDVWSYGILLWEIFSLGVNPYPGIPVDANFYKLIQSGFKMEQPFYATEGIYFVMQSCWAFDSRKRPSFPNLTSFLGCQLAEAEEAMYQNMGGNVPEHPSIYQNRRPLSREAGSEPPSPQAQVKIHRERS
Nature of the assay: Inhibition of FLT3 in Balb/c mouse BMDCs assessed as suppression of FLT3L-induced mDC formation measured as lower right quadrant cells level treated on day 9 post 9 days of FLT3L-stimulation measured after 24 hrs by CD11c PerCP and I-A/I-E (MHC class II) FITC staining based flow cytometric analysis (reference value: 3.49%). Details: scale not given: the % may be the effect or the level left. In a few lines:
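BALB/c bone marrow cells were cultured at 1×10^6/ml with FLT3L in supplemented RPMI-1640 for 9 days. Compound in DMSO or 0.1% DMSO was added on day 9 for 24 h. Cells were stained for 30 min with CD11c PerCP plus B220 FITC (pDC: CD11c+ B220+) or MHC II FITC (mDC: CD11c+ MHC II+), then analysed by flow cytometry. Three independent experiments.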
Background: Flow cytometry measures light scatter and fluorescence of single cells or particles in a stream.

For assay [5], the species on record is Mus musculus. Nature of the assay: Antipsoriatic activity in K14-VEGF transgenic mouse model of psoriasis assessed as lower left quadrant FLT3+/CD11c+/MHC-II+ mDC cells in psoriatic plaque lesion at 0.05% applied tropically over lesion for continuous 29 days by flow cytometric analysis (reference value: 1.09%).
Assay [6] is filed under the species Mus musculus. Kind of assay: Antipsoriatic activity in K14-VEGF transgenic mouse model of psoriasis assessed as lower right quadrant DC cells expressing FLT3 and CD11c in psoriatic plaque lesion at 0.05% applied tropically over lesion for continuous 29 days by flow cytometric analysis (reference value: 8.88%). In kind it is functional.

For `CC(C)(C)c1cc(NC(=O)Nc2ccc(Oc3ncnc4[nH]ncc34)c(F)c2)no1`, in assay [1], the IC50 was determined as 5 nM. Also, the result in assay [2] was inactive. In addition, the inhibition result in assay [3] is “Active”. The Activity in assay [4] amounted to 5.15%; in assay [5] it was 1.54%; in assay [6] it was 2.1%.

The values are drawn from ChEMBL document CHEMBL4428067, “Drug Discovery against Psoriasis: Identification of a New Potent FMS-like Tyrosine Kinase 3 (FLT3) Inhibitor, 1-(4-((1H-Pyrazolo[3,4-d]pyrimidin-4-yl)oxy)-3-fluorophenyl)-3-(5-(tert-butyl)isoxazol-3-yl)urea, That Showed Potent Activity in a Psoriatic Animal Model” (J Med Chem, 2016).
